# Screening results as filed in PubChem.
# A selection: hits, their analogues and other compounds. The true share with any hit is near 2.3%.
# CFTR F508del cor = correctors of CFTR F508del function in bronchial epithelial cells | CFBE cells, YFP halide quenching; stimulated with forskolin plus potentiator P3; % fluorescence drop versus neutral controls | activity (quench increase), % at 7.58 µM | 350,000 tested, 0.36% active | AID 720511;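 active = mean added fluorescence quench of at least 8% versus neutral control, with both replicates also reaching 8%; inconclusive = only one of the mean or replicate conditions met; inactive = mean below 8% and not both replicates reaching 8%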;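 note: cells transiently co-express mutant CFTR-F508del with the halide-sensitive YFP; corrector assay measuring rescue of mutant channel to the surface after 24 h compound exposure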
# DENV2 CPE rescue = DENV2-induced cell death inhibition; CPE inhibition, % at 9.99 µM; 350,000 tested, 1.7% active; DENV2-infected cells, cytopathic effect rescue, plate reader; in the data active = CPE inhibition above about 20%, passing the limit was not always enough; inconclusive = no clear call, values can overlap the other calls; tested in BHK-21 cells;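 note: 0% = median of neutral control wells and 100% = median of positive control wells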
# Cneo AK release = Cryptococcus neoformans lysis via adenylate kinase release | C. neoformans lysis, adenylate kinase release luminescence, 4 h; normalised: neutral wells 0, clomiphene wells 100 | lysis activity, % at 15 µM | 360,000 tested, 0.2% active;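 active = mean lysis activity across replicates of at least 80%, whatever share of replicates individually reach that level; inactive = mean lysis activity below 80%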
#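 Test system: log-phase Cryptococcus neoformans yeast cells; Quantity: yeast cell density of 5 × 10^6 cells/mL; Buffer or medium: YPD; Doses: single compound concentration per well; Timing: 4 h at 37 °C static, read 1 h later; Measured by: AK luminescence; Read-out basis: lysis from increased AK signal; Control set: Clomiphene as positive control.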
# PDI inh = PDI (human) enzyme inhibition. P07237. PDI insulin aggregation turbidity, A650, 90 min. inhibition, % at 10 µM. 350,000 tested, 0.052% active. AID 588391;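 active = mean inhibition across replicates of 30% or more, whatever share of single replicates reach that level; inconclusive = mean inhibition below 30% while every single replicate reaches 30%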
# C2C12 statin = suppressors of simvastatin-induced myotoxicity in C2C12 myotubes; ATP luminescence, 48 h; scaled: DMSO 0, geranylgeraniol control 100; rescue of ATP level, % at 7.49 µM; 330,000 tested, 0.78% active;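 active = mean ATP rescue above about 67%, or every replicate alone reaching that limit, limit read from the data, passing the limit was not always enough; inconclusive = no clear call, values can overlap the other calls; inactive = mean under the limit and some replicate under it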;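 note: myotubes were challenged with 10 µM simvastatin during compound exposure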
# ERp5 block = ERp5 (human) disulfide isomerase inhibition; inhibition, % at 9.99 µM; ERp5 insulin aggregation, absorbance 650 nm, 90 min; 350,000 tested, 0.05% active; Q15084;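 active = mean replicate inhibition above about 25%, with every replicate also reaching it, limit read from the data, passing the limit was not always enough; inconclusive = only one of those two criteria met; inactive = neither criterion met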
# Target sequence (Q15084 whole entry, looked up): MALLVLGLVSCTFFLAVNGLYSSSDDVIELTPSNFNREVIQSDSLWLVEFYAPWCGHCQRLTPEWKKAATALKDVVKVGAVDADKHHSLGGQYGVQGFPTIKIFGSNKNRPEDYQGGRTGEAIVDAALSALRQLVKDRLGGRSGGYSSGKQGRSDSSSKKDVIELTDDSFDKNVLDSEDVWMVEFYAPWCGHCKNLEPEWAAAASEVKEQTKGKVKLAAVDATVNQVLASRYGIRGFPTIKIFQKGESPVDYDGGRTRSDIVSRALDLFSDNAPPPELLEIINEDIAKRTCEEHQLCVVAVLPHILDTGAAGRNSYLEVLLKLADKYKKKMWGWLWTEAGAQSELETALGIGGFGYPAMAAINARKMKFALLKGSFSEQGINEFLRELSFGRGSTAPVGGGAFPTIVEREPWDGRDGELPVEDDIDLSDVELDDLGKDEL
# * = called active by the depositor; ? = inconclusive; / = no result shown; ! = a repeat was not active.
SMILES,CFTR F508del cor,DENV2 CPE rescue,Cneo AK release,PDI inh,C2C12 statin,ERp5 block
N#Cc1ccc(-c2ccc([C@@H]3[C@H](CO)N4CCCCN(S(=O)(=O)c5ccccc5)C[C@@H]34)cc2)cc1,4.8,23.4*,-1.7,/,/,-7.0
Cc1noc(C)c1NC(=O)N(C)C[C@H]1Oc2ccc(NC(=O)NC(C)C)cc2CC(=O)N([C@H](C)CO)C[C@@H]1C,-3.3,5.3,2.0,/,-12.9,1.0
C[C@H](CO)N1C[C@H](C)[C@H](CN(C)C(=O)Nc2cccc3ccccc23)OCCCC[C@H](C)Oc2ccc(NC(=O)NC3CCCCC3)cc2C1=O,2.2,4.7,-4.1,/,/,-0.2
C[C@@H]1CCCCO[C@H](CN(C)S(=O)(=O)c2ccc(Cl)cc2)[C@@H](C)CN([C@@H](C)CO)C(=O)c2cc(NC(=O)Nc3ccc(C(F)(F)F)cc3)ccc2O1,1.6,32.0*,-12.3,/,/,/
CC(C)NC(=O)Nc1ccc2c(c1)C(=O)N(C)[C@@H]1CC[C@H](CC(=O)NC3CCCCC3)O[C@@H]1CO2,-0.5,-2.8,0.8,/,17.0,/
COc1ccc(/C=C2\Oc3cc(OCC(N)=O)ccc3C2=O)cc1OC,1.1,44.8*,-3.7,0.2,-35.1,3.2
COc1ccc(CN(C)C[C@@H]2OCCCC[C@H](C)Oc3ccc(NC(=O)Cc4ccccc4)cc3C(=O)N([C@@H](C)CO)C[C@H]2C)cc1,-1.1,26.5*,1.8,/,/,/
O=C(NCc1ccncc1)Nc1ccccc1Cl,/,/,19.9,-0.7,116.3*,/
COc1cccc(NC(=O)N[C@@H]2CC[C@H](CC(=O)N3CCOCC3)O[C@H]2CO)c1,-1.2,-4.1,-4.8,/,2.6,-1.9
C[C@@H]1CN([C@H](C)CO)C(=O)Cc2cc(NC(=O)Nc3ccc(C(F)(F)F)cc3)ccc2O[C@@H]1CN(C)S(=O)(=O)c1ccc(F)cc1,2.3,/,/,/,-41.8,/
CCN1C(=O)C(C)S/C1=N\S(=O)(=O)c1ccc(Cl)s1 (stereo not drawn),/,/,-0.9,9.4,135.9*,/
CCC(C)[C@H](NC(=O)[C@@H]1Cc2ccccc2CN1)C(=O)NCc1ccc(C)cc1 (stereo partly drawn),1.9,92.0*,-1.0,3.2,2.8,-2.1
Cc1nc(SCCC(=O)O)c2cc(-c3ccccc3)sc2n1,-0.6,13.7,-3.4,3.2,66.8*,0.7
Cc1ccc(-c2cccc(CN3CCN(C(C)C)C(CCO)C3)c2)o1 (stereo not drawn),11.4*,4.2,/,-13.1,/,-0.7
C[C@@H]1CN([C@H](C)CO)C(=O)c2cc(NC(=O)CCCN(C)C)ccc2O[C@@H](C)CCCCO[C@@H]1CN(C)S(C)(=O)=O,0.2,?,1.1,/,-3.9,0.4
C[C@@H]1CN([C@@H](C)CO)C(=O)Cc2cc(N(C)C)ccc2O[C@@H]1CN(C)C(=O)Nc1ccc(F)cc1,1.1,2.8,0.4,/,-0.8,-2.6
C[C@H](CO)N1C[C@H](C)[C@H](CN(C)S(=O)(=O)c2cccs2)Oc2ccc(NC(=O)Nc3cccc4ccccc34)cc2CC1=O,-2.8,0.3,-0.6,/,18.4,/
CCC(=O)N(C)C[C@H]1Oc2cc(C#CC3CCCC3)ccc2S(=O)(=O)N([C@H](C)CO)C[C@H]1C,-2.2,-7.7,-2.1,/,-1.1,8.7
CNc1cncc(-c2cccc(NS(C)(=O)=O)c2)n1,2.6,3.3,3.6,-19.7,1.3,4.7
CO[C@H]1CN(C)C(=O)c2cc(NC(=O)C3CC3)ccc2OC[C@H](C)N(C(C)=O)C[C@H]1C,-1.6,-1.6,3.2,/,0.2,2.6
CCOC(=O)c1oc2ccc(S(=O)(=O)n3nc(-c4ccc(C)cc4)cc3N)cc2c1C,0.0,89.7*,1.1,-13.2,/,-3.1
Cc1cc(Br)ccc1NC(=O)CN(C)C(=O)COc1cccc2c1OC(C)(C)C2,-7.6,90.8*,2.2,-2.4,1.5,8.6
C[C@@H]1CN([C@H](C)CO)C(=O)Cc2cc(NC(=O)CCC(F)(F)F)ccc2O[C@H]1CN(C)C(=O)Nc1ccc(F)cc1,1.2,?,-1.0,/,2.8,-4.0
CSCCC(N=C1NS(=O)(=O)c2ccccc21)C(=O)NCCc1ccccc1 (stereo not drawn),3.8,58.5*,-1.4,3.6,/,1.6
COc1cc(C2NC(=O)NC(C)=C2C(=O)OC2CCCC(C)C2)cc(Br)c1O (stereo not drawn),1.2,45.8*,0.4,5.4,3.3,5.3
SMILES,CFTR F508del cor,DENV2 CPE rescue,Cneo AK release,PDI inh,C2C12 statin,ERp5 block
C[C@H]1CN([C@@H](C)CO)C(=O)c2cccc(NC(=O)Nc3ccc4c(c3)OCO4)c2O[C@H]1CN(C)Cc1ccc(Oc2ccccc2)cc1,3.6,?,-3.3,/,42.2,3.8
CC(=NNC(=S)N1CC2CCC(CC2)C1)c1cnccn1,10.7*,5.1,/,15.8,/,3.5
O=C(CN1CCOCC1)N1CCN(c2nnc(-c3ccccc3)c3ccccc23)CC1,/,/,1.2,-3.3,114.5*,/
O=C(NC[C@H]1CC[C@H]2[C@H](CN2Cc2cccc(Cl)c2)O1)C1CCC1,1.5,4.3,/,/,/,-6.3
O=C(C[C@@H]1C=C[C@H](NC(=O)NC2CCCCC2)[C@@H](CO)O1)NCc1ccc(F)cc1,-1.9,2.9,1.5,/,5.1,9.2
CO[C@H]1CC[C@@H]2CCN(C)C(=O)[C@@H](C)[C@H](OC)CN(C)C(=O)c3cc(C#N)ccc3OC[C@H]1O2,3.3,1.5,3.4,/,-0.2,1.0
O=C(Cc1ccccc1)N[C@H]1C=C[C@@H](CC(=O)N2CCOCC2)O[C@@H]1CO,-2.2,18.5,94.9*,/,-4.5,-0.3
CC(C)CCC(O)(c1ccccc1)C(CN1CCOCC1)c1ccccc1 (stereo not drawn),-2.0,29.8*,1.9,-1.8,-3.8,-1.6
CCCC(=O)Nc1ccc2c(c1)OC[C@@H](C)N(Cc1ccccn1)C[C@@H](C)[C@H](OC)CN(C)C2=O,6.0,1.2,94.4*,/,5.9,-0.2
CCOC(=O)C(=CNc1ccc(Cl)cn1)C(=O)OCC,-0.2,66.6*,/,-7.3,/,-2.6
CCc1c(O)nc(SC2CC(=O)N(c3ccccc3)C2=O)[nH]c1=O (stereo not drawn),/,/,0.0,1.6,105.6*,/
COc1ccc(CCN2C(=O)CCC2(C)C(=O)NCc2cccnc2)cc1OC (stereo not drawn),/,/,0.8,-6.7,21.8,/
NC(=O)CC(NC(=O)c1cccc(Br)c1)c1ccc(NC2CCN(Cc3ccccc3)CC2)c([N+](=O)[O-])c1 (stereo not drawn),-0.2,70.3*,-0.4,-14.7,9.7,6.4
CC(C)NC(=O)N[C@H]1C=C[C@H](CC(=O)O)O[C@@H]1CO,-1.7,8.2,5.6,/,-16.0,-0.5
C=CCN(c1ccccc1OC)S(=O)(=O)c1cccc(C(=O)OC2CCOC2=O)c1 (stereo not drawn),-0.6,-5.7,1.3,-8.4,113.8*,-1.7
COc1cccc(C#Cc2cnc3c(c2)C(=O)N([C@@H](C)CO)C[C@@H](C)[C@@H](CN(C)C(=O)C2CC2)O3)c1,0.2,2.6,-3.6,/,21.3,5.8
COc1ccc(CNC(=O)C(C)N2C(=O)NC3(CCCCCCC3)C2=O)cc1 (stereo not drawn),4.8,86.7*,/,-6.7,/,1.2
